Published values collected from several papers.
Each line is one published result; the experiments were not run side by side.
Target: Serine/threonine-protein kinase 35 (STK35, Homo sapiens, UniProt Q8TDR2)

| SMILES | test | conditions | remaining binding |
| --- | --- | --- | --- |
| C=CC(=O)N1CCC(C(=O)NCC(=O)N2CCN(c3nc(-c4cnc(N)nc4C(F)F)nc(N4CCOCC4)n3)CC2)CC1 | binding, competition with immobilised ligand | 1 µM | 93% |
| COc1ccc2cc(OCC3(C(=O)O)CN(C(=O)c4ccc(F)cc4)C3)ccc2c1 | cell-free assay, competition with immobilised ligand | 1 µM | 100% |
| F[C@@H]1CCN(c2nccc(-c3cnn4ncccc34)n2)C1 | binding | 1 µM | 100% |
| C[C@@H](c1ccc(-n2cnc3c(N)ncnc32)cc1)N1CCc2nn(C)c(Cc3ccccc3)c2C1=O | binding, competition with immobilised ligand | 0.1 µM | 83% |
| CN(C)c1nccc(-c2cnc3ncccn23)n1 | binding | 1 µM | 100% |
| CCC(=O)N[C@H]1CC[C@@H](C(=O)N(C)c2ccc(-c3nc4ccccc4o3)cc2)C1 | cell-free assay, competition with immobilised ligand | 1 µM | 88% |
| N[C@H]1CCN(c2nccc(-c3cnn4ncccc34)n2)C1 | binding | 1 µM | 89% |
| Cc1c[nH]c2nccc(Oc3c(F)cc(Nc4cc(Cl)nc(N)n4)cc3F)c12 | cell-free assay, competition with immobilised ligand | 0.1 µM | 94% |
| CN(C)c1ncc(F)c(-c2cnn3ncccc23)n1 | binding | 1 µM | 100% |
| Nc1ncc2c(n1)-c1c([nH]c3ccc(C#CC4CC4)cc13)CCCC2 | binding, competition with immobilised ligand | 1 µM | 100% |
| FC(F)(F)Oc1cccc(-c2cnc3ccc(-c4ccncc4)nn23)c1 | binding, competition with immobilised ligand | 5 µM | 100% |
| O=C(NCC1CCOCC1)c1n[nH]cc1NC(=O)c1c(F)cccc1F | binding, competition with immobilised ligand | 1 µM | 92% |
| Cc1nccc(COC(=O)N2C[C@@H]3[C@@H](CNC(=O)c4ccc5[nH]nnc5c4)[C@@H]3C2)n1 | cell-free assay, competition with immobilised ligand | 1 µM | 83% |
| O=C(NCCCN1CCOCC1)c1ccc(Nc2nccc(-c3cc4ccccc4s3)n2)cc1 | binding, competition with immobilised ligand | 1 µM | 92% |
| CCN1CCN(Cc2ccc(C(=O)Nc3ccc(C)c(Oc4ccc5c(c4)CC(=O)N5)c3)cc2C(F)(F)F)CC1 | binding, competition with immobilised ligand | 1 µM | 72% |
| CNC(=O)[C@@H]1CC[C@@H](n2c(-c3ccc4cnccc4c3)nc3ccc(C(=O)NCc4cccc(C(N)=O)c4)cc32)C1 | binding, competition with immobilised ligand | 1 µM | 98% |
| C[C@@H]1CCN(c2nccc(-c3cnn4ncccc34)n2)C1 | binding | 1 µM | 72% |
| NS(=O)(=O)c1cc(NC(=O)C2(c3ccccc3Cl)CC2)ccc1Oc1cccc(Cl)c1 | cell-free assay, competition with immobilised ligand | 1 µM | 94% |
| O=C(c1ccc(Nc2nccc(-c3cc4ccccc4s3)n2)cc1)N1CCC(N2CCCC2)CC1 | binding, competition with immobilised ligand | 1 µM | 100% |
| CN(C)C(=O)Cn1cc(-c2nc(C3(c4ccc(-c5cnc(N)nc5)cc4)CC3)no2)cn1 | cell-free assay, competition with immobilised ligand | 1 µM | 94% |
| COc1ccnn2ncc(-c3ccnc(N(C)C)n3)c12 | binding | 1 µM | 95% |
| O=C(c1ccc(Nc2ncc(Cl)c(-c3cc4ccccc4s3)n2)cc1)N1CCC(N2CCCC2)CC1 | binding, competition with immobilised ligand | 1 µM | 67% |
